Target: Sodium channel protein type 5 subunit alpha (Homo sapiens, UniProt Q14524)
Experiment: Blockade of Na+ current in frog oocytes expressing human cardiac sodium channel (HH1)
Summary of the method: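 HH1 transcripts injected into Xenopus laevis oocytes, incubated at room temperature 24–72 h. Two-microelectrode voltage clamp (3 M KCl electrodes), bath NaCl 140, KCl 2, CaCl2 1.8, MgCl2 1, HEPES 5 mM, pH 7.5, 21–23 °C. Holding −100 mV; peak current at the I–V maximum measured before and after test agent; IC50 in μM.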

Sodium channel protein type 5 subunit alpha, sequence (Q14524 whole entry): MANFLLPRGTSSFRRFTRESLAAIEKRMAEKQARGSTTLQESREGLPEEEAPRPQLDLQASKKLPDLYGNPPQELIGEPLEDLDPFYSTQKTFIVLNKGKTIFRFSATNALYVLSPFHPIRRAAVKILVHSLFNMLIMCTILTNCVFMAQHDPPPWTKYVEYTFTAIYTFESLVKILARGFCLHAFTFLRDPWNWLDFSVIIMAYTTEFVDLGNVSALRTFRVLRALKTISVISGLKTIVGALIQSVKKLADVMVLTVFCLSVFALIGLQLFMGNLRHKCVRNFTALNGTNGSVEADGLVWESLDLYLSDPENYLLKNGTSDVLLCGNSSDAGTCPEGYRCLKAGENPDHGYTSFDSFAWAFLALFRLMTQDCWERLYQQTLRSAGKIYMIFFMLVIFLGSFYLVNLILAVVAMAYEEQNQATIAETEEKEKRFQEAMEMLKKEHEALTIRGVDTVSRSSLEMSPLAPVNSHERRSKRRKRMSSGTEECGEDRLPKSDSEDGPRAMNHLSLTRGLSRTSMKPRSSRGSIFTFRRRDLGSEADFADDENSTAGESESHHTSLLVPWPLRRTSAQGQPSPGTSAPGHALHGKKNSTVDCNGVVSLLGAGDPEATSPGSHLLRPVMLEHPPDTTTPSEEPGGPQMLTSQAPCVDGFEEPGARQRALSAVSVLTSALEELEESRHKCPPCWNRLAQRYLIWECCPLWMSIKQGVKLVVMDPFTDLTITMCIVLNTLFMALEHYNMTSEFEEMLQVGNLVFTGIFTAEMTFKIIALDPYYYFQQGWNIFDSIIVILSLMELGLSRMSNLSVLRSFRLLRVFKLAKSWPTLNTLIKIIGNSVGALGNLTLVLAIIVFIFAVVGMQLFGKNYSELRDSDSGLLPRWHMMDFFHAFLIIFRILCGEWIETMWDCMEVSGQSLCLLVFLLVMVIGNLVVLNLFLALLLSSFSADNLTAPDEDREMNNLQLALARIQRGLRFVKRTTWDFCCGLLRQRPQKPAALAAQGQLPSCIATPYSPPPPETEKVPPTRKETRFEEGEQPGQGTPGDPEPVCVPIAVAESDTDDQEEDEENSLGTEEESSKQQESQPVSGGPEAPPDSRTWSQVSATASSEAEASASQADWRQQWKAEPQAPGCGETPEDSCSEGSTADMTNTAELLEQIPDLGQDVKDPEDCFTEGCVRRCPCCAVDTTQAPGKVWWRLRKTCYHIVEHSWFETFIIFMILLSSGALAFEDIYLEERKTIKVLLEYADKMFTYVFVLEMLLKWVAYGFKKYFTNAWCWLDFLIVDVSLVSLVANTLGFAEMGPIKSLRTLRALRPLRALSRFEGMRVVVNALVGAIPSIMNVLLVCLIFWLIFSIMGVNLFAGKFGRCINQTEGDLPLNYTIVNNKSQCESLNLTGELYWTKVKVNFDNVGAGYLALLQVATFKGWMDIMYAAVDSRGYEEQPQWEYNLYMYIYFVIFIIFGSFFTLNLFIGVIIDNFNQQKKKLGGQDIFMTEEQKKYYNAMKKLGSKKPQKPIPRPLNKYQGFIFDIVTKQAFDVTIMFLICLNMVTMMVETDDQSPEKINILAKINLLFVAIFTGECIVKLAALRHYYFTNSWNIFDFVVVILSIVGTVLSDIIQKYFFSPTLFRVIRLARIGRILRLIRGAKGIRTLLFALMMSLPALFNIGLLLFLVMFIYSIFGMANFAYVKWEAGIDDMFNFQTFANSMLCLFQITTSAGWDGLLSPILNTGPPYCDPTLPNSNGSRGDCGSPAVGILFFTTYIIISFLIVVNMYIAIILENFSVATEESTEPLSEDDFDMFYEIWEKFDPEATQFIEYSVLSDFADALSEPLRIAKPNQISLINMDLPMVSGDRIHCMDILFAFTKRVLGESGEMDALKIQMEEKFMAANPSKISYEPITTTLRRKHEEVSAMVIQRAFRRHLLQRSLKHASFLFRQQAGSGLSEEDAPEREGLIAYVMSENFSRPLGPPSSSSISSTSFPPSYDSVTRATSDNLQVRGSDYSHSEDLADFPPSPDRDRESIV

CSc1ccc([C@H]2N=C(OCc3ccc(NS(C)(=O)=O)cc3)N(C)Cc3ccccc32)cc1
IC50: > 30 µM

From BindingDB's records for doi:10.1021/jm00014a008 (Sterling Winthrop Research, 1995)
